A selection: hits, their analogues and other compounds. The true share with any hit is near 3.7%.
MT stabilize HCS = microtubule stabilization, imaging screen | AID 2205 | % tubulin-high responders, % at 10 µM | 200,000 compounds, 0.83% hits | HeLa tubulin immunostaining HCS, 24 h; share of cells brighter than vehicle mean+2SD;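 active = plate Z-score above 3 for both tubulin-high and condensed-nucleus cell shares, with cell loss under 80%, at 10 µM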;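 note: anti alpha tubulin signal scored within the nucleus-defined area of each cell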
DTT redox prof = compounds producing H2O2 with reducing agent – biochemical, NIH compound library profiling, artefact control for MLSCN library redox annotation, primary screen; DTT-dependent redox cycling H2O2, phenol red/HRP absorbance; 100% = 100 µM peroxide control, 0% = buffer; AID 878; activation, % at 10 µM; 200,000 compounds, 0.03% hits;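 active = activation of at least 50% relative to the plate's high and low controls in the primary single-dose screen; inactive = activation below 50%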;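 note: compound incubated with DTT at 0.8 mM final as the reducing agent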
b-catenin transl = beta-catenin nuclear translocation modulation. HeLa beta-catenin nuclear translocation, immunofluorescence imaging. nuclear translocation activity, % at 5 µM. 190,000 compounds, 0.3% hits. AID 1665;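 active = nuclear translocation activity above 50% at 5 µM, with a well cell count of 50 or more; inconclusive = wells under 50 cells across six images, flagged as toxic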;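 note: per-cell ratio of nuclear to cytoplasmic median beta-catenin stain intensity; plate controls were DMSO negative control for no effect and GSK-3 inhibitor IX positive control for full effect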
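Test system: HeLa cells, endogenous beta-catenin; Compound: single 5 µM dose plus 0.02–20 µM confirmation series; Times: compound exposure 24 h at 37°C; Signal: fluorescence imaging of beta-catenin antibody stain plus DAPI; Read-out: % activation, nuclear-to-cytoplasmic median beta-catenin signal ratio per cell.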
ROMK primary = human ROMK K+ channel modulation, primary screen | P48048 | Tet-inducible ROMK, thallium flux fluorescence; actives lie on both sides | B-score at 10 µM | 130,000 compounds, 2% hits | AID 1918;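 active = signal ratio slope over the read window, or its plate-corrected B-score, at least 3 SD from the plate mean, either direction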;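 note: B-score of the F/F0 ratio slope over 7 to 12 s after thallium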
KCC2 mod = modulators of human KCC2 chloride dependent transport. 190,000 compounds, 2.2% hits. KCC2 cells, thallium flux FluoZin-2 fluorescence. B-score of Tl+ flux slope (higher = more flux/activation; lower = inhibition) at 10 µM;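 active = thallium flux slope and its plate-corrected score both differing from the plate sample mean at a set confidence after two filtering rounds, in either direction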;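 note: slope of fluorescence scaled to starting intensity during 10 to 20 s after thallium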
Target sequence (Q9H2X9 whole entry, looked up): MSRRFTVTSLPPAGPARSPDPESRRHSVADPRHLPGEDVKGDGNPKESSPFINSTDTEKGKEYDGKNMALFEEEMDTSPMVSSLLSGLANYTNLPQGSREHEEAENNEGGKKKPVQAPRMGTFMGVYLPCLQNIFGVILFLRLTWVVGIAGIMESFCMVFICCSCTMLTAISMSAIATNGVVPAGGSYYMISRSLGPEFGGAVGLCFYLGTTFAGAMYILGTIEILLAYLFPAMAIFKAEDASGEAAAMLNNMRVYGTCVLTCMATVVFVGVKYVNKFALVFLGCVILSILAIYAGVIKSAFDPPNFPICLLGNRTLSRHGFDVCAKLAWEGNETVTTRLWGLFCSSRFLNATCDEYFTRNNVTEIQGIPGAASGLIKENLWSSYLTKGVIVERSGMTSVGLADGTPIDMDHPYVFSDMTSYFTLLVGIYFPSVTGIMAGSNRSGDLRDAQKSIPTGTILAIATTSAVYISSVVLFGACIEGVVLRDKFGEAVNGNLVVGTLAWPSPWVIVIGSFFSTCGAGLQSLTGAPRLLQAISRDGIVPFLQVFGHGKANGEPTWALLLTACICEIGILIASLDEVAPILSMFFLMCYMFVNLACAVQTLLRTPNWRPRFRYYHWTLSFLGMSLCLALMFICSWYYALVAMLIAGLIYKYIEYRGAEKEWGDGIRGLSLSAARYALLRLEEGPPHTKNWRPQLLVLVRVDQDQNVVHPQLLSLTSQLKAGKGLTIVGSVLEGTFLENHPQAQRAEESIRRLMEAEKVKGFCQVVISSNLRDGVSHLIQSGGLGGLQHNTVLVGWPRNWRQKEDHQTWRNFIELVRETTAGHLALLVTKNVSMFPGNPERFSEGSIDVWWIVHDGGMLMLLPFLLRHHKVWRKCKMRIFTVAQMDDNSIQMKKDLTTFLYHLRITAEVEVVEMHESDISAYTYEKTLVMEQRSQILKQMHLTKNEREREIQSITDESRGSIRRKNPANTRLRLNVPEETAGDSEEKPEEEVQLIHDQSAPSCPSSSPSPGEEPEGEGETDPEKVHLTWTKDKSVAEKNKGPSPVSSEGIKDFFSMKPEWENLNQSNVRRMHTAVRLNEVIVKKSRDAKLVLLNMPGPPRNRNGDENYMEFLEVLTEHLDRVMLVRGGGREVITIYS
KCC2 sec1 = KCC2 (human) modulation, secondary assay; shares compounds with KCC2 mod; HEK293-KCC2, thallium flux, FluoZin2 fluorescence; active compounds read high; normalised thallium flux (F/F0 slope) at 10 µM; 3,700 compounds, 15% hits; AID 1713;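 active = thallium flux slope above the same plate's solvent-only control mean plus 3 SD; inconclusive = the two replicate wells disagree; inactive = no significant difference from solvent-only control wells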
KCC2 bumet counter = thallium flux persisting under bumetanide in KCC2 cells, counter-screen secondary assay | shares compounds with KCC2 mod | HEK293-KCC2 + bumetanide/ouabain, thallium flux FluoZin2; active compounds read high | normalized thallium flux at 10 µM | 3,700 compounds, 49% hits | AID 1714;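 active = thallium entry rate above the same plate's blocked-transporter control wells by more than 3 SD; inconclusive = the two repeat wells disagree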;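 note: raw slope of fluorescence over initial fluorescence between 10 and 20 s after thallium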
KCC2 secondary2 = KCC2 (human) modulation, second secondary assay | shares compounds with KCC2 mod | HEK293-KCC2, thallium flux FluoZin2 fluorescence; actives lie on both sides; F/F0 rise rate, 10–20 s post-thallium | normalized thallium flux at 10 µM | 3,700 compounds, 23% hits | AID 1715;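 active = thallium flux slope more than 3 SD above or below the plate's solvent-only control mean, mostly below; inconclusive = the two repeat wells disagreed; inactive = no significant shift from solvent-only controls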;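 note: raw slope with 0.1% DMSO as baseline and bumetanide as block control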
HEK counter1 = counter-screen for KCC2 modulators: effect in parental HEK293 cells | 3,700 compounds, 46% hits | shares compounds with KCC2 mod | AID 1716 | thallium flux FluoZin2, ouabain; baseline-ratio fluorescence slope, 10–20 s after thallium | thallium flux rate (normalised fluorescence) at 10 µM;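 active = thallium flux rate significantly above the same plate's solvent-only control wells, beyond their mean plus 3 SD; inconclusive = the two replicate wells gave conflicting results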
KCC2 retest ouab = KCC2 (human) modulation, ouabain retest. shares compounds with KCC2 mod. HEK293-KCC2, thallium flux FluoZin2 fluorescence; bidirectional: low = inhibitor, high = activator. raw Tl+ flux slope (below DMSO = inhibition, above = activation) at 10 µM. 3,700 compounds, 48% hits. AID 1717;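 active = thallium flux slope beyond 3 SD from same-plate DMSO control mean in most replicates, usually higher, sometimes lower; inconclusive = repeat tests gave conflicting results; inactive = no significant difference from controls in most replicates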;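 note: slope of initial-normalized fluorescence between seconds 10 and 20 after thallium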
HEK293 Tl flux2 = parental HEK flux effect, counter-screen 2; shares compounds with KCC2 mod; HEK293 parental, thallium flux FluoZin-2 fluorescence slope; thallium flux slope at 10 µM; 3,700 compounds, 33% hits; AID 1718;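 active = thallium flux slope above the same plate's solvent-control mean plus 3 SD in both duplicate wells; inconclusive = duplicate wells that disagreed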;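 note: run without ouabain in cells lacking the KCC2 cotransporter; slope of fluorescence scaled to its starting value between 10 and 20 s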
An asterisk follows results filed as active; ? = inconclusive; . = not tested or not shown.

SMILES	MT stabilize HCS	DTT redox prof	b-catenin transl	ROMK primary	KCC2 mod	KCC2 sec1	KCC2 bumet counter	KCC2 secondary2	HEK counter1	KCC2 retest ouab	HEK293 Tl flux2
COc1cc2ccccc2cc1C(=O)NC(=S)Nc1cc(C(=O)O)ccc1C	5	-1	1	1.1	-7*	0.008	0.0085*	0.033	0.0064	0.017*	0.01
O=C(NC1CCCC1)NS(=O)(=O)c1ccccc1Cl	2	0	0	0.0079	5.7*	0.0076	0.0059	0.028	0.0066	0.02	0.0094
COc1ccc(N2CCN(C(=O)CCNC(=O)Cn3ccc4ccccc4c3=O)CC2)cc1	10	0	0	0.039	-1.3	.	.	.	.	.	.
O=C(Cn1ccc2ccccc2c1=O)NCCC(=O)N1CCN(c2cccc(Cl)c2)CC1	1	0	-7	0.11	-2.8*	0.0073	0.0066	0.034	0.0073	?	0.011
CN(C)C(=O)CN1CCN(Cc2cn(C)nc2-c2ccc3c(c2)OCCO3)CC1	.	0	0	1.4	-0.099	.	.	.	.	.	.
Cc1cc2nc3n(c2cc1C)CC1CC(C(=O)NCCc2cccs2)N(C)C31 (stereo not drawn)	.	.	0	.	-0.84	.	.	.	.	.	.
Cc1cc(Cl)ccc1OC(C)C(=O)Nc1ccc([N+](=O)[O-])cn1 (stereo not drawn)	2	0	-1	-1.5	-0.27	.	.	.	.	.	.
Cc1cc(=O)[nH]c2ccc(Cl)cc12	2	0	8	1.1	.	0.0098	0.0052	0.037	0.0044	0.021	0.011
N#C/C(=C(/O)c1ccc(F)cc1)c1nc2ccccc2s1	3	0	0	1.3	-4.8*	0.0073	0.0058	0.032	0.0059*	0.016*	0.0096
NC1=NC(=O)/C(=C/c2cccs2)S1	2	-3	6	-1.8	-0.41	.	.	.	.	.	.
CC1=C2C3OC(=O)C(C)[C@@H]3CC[C@](C)(O)C2C2C3C4C5(C12)[C@H]1OC(=O)[C@@H](C)C1CC[C@]4(C)O[C@]5(C)[C@@H]3O (stereo partly drawn)	3	0	2	0.91	.	.	.	.	.	.	.
Cc1ccc(CNC(=O)c2cc3c(=O)n(C)c4ccccc4c3n2C)o1	4	-2	.	.	-4.3*	0.01	0.0068	0.028	0.0076	0.022*	?
COc1ccc(C2C(C(=O)c3ccco3)=C(O)C(=O)N2c2nnc(C)s2)cc1 (stereo not drawn)	3	0	0	-0.32	.	.	.	.	.	.	.
COc1ccc(CCN(C)C(=S)NC(=O)c2ccc(F)cc2Cl)cc1OC	2	-2	-1	-1.5	9.8*	0.015*	0.036*	0.028	0.017*	0.033*	0.01*
S=c1[nH]nc(-c2ccc(Cl)cc2)n1/N=C/c1cccs1	.	.	0	.	23*	0.0081	0.025*	0.042*	0.03*	0.042*	0.024*
O=S(=O)(Nc1cc(Sc2cccc3cccnc23)c(O)c2ccccc12)c1ccccc1	3	-1	0	.	48*	0.035*	0.08*	0.044*	0.049*	0.058*	0.015*
CCOC(=O)c1ccc(NC(=O)CCOc2ccc(OC)cc2)cc1	1	0	.	0.58	.	0.0058	0.0047	0.03	0.0072	0.018	0.011
Cc1cccc(NC(=S)NCc2ccc3c(c2)OCO3)c1	2	0	-2	.	-1.3	.	.	.	.	.	.
C=CCC1(CC=C)CCCN1Cc1nc(COc2ccccc2)no1	.	.	0	.	-0.19	.	.	.	.	.	.
CCOc1ccc(-c2nnn(CC(=O)N3CCCC(C)C3)n2)cc1 (stereo not drawn)	3	0	1	-0.61	0.46	.	.	.	.	.	.
